ChEMBL document CHEMBL5661979, “Pharmacological inhibition of BMK1 suppresses tumor growth through promyelocytic leukemia protein” (Cancer Cell, 2010)

How the values were obtained:
[1] = molecular target: Mitogen-activated protein kinase kinase kinase 4 (Homo sapiens, UniProt Q9Y6R4); assay: Inhibition of MAP3K4 in human HeLa cells lysate pre incubated for 15 mins followed by ATP acyl phosphate probe addition and measured after 10 mins by LC-MS/MS analysis; type: subcellular
[2] = molecular target: Eukaryotic translation initiation factor 2-alpha kinase 3 (Homo sapiens, UniProt Q9NZJ5); assay: Inhibition of PEK in human HeLa cells lysate pre incubated for 15 mins followed by ATP acyl phosphate probe addition and measured after 10 mins by LC-MS/MS analysis; type: subcellular
Eukaryotic translation initiation factor 2-alpha kinase 3, sequence (Q9NZJ5 whole entry): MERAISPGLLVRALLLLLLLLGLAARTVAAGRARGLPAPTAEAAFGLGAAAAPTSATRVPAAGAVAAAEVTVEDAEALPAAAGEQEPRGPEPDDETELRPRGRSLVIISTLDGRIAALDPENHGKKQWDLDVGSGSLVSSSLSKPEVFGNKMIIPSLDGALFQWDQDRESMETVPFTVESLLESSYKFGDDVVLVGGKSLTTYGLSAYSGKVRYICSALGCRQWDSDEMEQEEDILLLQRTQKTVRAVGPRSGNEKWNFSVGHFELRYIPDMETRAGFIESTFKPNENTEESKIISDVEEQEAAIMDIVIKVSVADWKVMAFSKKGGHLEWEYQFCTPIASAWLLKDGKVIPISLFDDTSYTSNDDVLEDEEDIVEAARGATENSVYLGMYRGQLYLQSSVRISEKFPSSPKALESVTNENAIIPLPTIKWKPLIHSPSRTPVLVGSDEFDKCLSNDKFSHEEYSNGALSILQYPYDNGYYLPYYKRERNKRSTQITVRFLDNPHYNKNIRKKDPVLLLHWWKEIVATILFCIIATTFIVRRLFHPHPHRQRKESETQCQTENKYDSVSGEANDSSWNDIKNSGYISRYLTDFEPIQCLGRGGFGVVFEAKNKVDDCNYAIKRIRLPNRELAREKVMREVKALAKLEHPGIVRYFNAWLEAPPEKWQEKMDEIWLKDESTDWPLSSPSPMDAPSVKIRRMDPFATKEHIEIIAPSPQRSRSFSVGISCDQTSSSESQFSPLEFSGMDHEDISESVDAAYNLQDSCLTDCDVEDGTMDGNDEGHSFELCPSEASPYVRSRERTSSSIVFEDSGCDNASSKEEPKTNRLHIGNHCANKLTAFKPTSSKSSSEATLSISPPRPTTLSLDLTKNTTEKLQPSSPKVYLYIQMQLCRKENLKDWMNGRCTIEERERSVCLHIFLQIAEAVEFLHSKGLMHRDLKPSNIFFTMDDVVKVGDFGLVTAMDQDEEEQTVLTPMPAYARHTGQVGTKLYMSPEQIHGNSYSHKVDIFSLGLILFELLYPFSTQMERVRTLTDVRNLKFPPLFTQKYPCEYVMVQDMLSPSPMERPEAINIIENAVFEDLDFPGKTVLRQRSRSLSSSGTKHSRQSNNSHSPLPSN

[3] = molecular target: Proto-oncogene tyrosine-protein kinase ROS (Homo sapiens) (UniProt P08922); assay: Inhibition of ROS1 (unknown origin) assessed as remaining activity at 10 uM by ATP-competition binding assay relative to control
[4] = molecular target: Calcium/calmodulin-dependent protein kinase type II subunit delta (Homo sapiens, UniProt Q13557); assay: Inhibition of CAMK2d in human HeLa cells lysate pre incubated for 15 mins followed by ADP acyl phosphate probe addition and measured after 10 mins by LC-MS/MS analysis; type: subcellular
Calcium/calmodulin-dependent protein kinase type II subunit delta, sequence (Q13557 whole entry, the tested form may be a part): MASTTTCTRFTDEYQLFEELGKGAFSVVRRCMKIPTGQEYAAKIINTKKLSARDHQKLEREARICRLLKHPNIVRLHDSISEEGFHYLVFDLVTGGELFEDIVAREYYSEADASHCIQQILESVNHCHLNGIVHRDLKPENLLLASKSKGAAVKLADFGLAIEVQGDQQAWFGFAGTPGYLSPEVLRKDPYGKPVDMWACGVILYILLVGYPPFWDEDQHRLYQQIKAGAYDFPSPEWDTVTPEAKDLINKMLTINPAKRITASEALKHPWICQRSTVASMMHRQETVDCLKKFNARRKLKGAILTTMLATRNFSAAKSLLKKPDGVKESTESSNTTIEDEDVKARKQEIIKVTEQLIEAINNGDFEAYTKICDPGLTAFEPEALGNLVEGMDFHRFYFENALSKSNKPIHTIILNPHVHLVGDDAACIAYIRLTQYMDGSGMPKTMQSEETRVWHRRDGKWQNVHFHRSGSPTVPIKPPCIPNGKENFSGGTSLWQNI
Outline: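 KiNativ-type profiling in HeLa lysate (5 mg/mL total protein). Lysate preincubated 15 min with inhibitor at 50, 10, 2, 0.8 or 0 μM, then ATP or ADP acylphosphate probe added (5 μM final) for 10 min. Reaction stopped with urea and analysed by targeted MS, using up to four fragment ions per kinase peptide-probe conjugate. % inhibition calculated against untreated lysate. Duplicate reactions.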

[5] = molecular target: Inhibitor of nuclear factor kappa-B kinase subunit beta (Homo sapiens, UniProt O14920); assay: Inhibition of IKKB in human HeLa cells lysate pre incubated for 15 mins followed by ADP acyl phosphate probe addition and measured after 10 mins by LC-MS/MS analysis; type: subcellular
Inhibitor of nuclear factor kappa-B kinase subunit beta, sequence (O14920 whole entry): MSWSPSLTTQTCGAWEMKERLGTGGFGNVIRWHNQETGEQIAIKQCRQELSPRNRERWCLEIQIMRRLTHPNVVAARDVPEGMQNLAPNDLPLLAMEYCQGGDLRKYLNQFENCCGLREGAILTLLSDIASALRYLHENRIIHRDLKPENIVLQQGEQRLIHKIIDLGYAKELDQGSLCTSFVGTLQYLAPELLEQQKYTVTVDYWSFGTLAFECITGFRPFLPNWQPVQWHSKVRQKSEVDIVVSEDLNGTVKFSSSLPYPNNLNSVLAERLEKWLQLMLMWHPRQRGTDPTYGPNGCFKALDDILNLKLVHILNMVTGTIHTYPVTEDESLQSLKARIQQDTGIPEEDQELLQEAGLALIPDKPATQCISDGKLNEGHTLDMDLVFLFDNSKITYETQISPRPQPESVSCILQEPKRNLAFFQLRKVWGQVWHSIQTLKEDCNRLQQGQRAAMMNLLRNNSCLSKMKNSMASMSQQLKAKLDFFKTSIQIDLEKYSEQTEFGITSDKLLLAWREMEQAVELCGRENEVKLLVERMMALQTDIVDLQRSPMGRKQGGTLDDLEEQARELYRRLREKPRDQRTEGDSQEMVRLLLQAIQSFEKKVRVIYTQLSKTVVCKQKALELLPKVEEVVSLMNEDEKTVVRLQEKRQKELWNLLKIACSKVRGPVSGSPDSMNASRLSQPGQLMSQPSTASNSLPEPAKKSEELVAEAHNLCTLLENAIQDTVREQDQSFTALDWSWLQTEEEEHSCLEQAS

[6] = molecular target: T1, STE20-related kinase adapter protein beta (Homo sapiens) (UniProt Q9C0K7); assay: Inhibition of ALS2CR2 in human HeLa cells lysate at 2 uM pre incubated for 15 mins followed by ADP acyl phosphate probe addition and measured after 10 mins by LC-MS/MS analysis relative to control; type: subcellular; details: time 25.0 min
T1 sequence (whole entry): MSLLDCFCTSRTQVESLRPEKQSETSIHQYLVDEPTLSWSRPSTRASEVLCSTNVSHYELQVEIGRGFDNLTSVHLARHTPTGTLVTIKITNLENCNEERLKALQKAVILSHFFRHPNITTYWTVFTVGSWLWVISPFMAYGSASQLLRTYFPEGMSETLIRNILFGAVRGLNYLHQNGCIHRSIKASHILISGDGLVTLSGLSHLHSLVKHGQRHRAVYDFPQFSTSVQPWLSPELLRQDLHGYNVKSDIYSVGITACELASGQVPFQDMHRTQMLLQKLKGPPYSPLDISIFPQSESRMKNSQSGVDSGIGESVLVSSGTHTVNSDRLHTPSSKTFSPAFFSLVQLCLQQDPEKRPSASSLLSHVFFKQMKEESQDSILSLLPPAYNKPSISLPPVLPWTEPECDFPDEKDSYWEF
Outline: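 HeLa cell lysates (5 mg/mL total protein) were preincubated with inhibitor at 0, 0.8, 2, 10 or 50 μM for 15 min. ATP or ADP acylphosphate probe was then added (5 μM final) for 10 min, and reactions were stopped with urea. Up to four fragment ions per kinase probe-peptide were quantified by targeted MS. % inhibition was taken relative to untreated lysate. Run in duplicate.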

[7] = molecular target: Serine/threonine-protein kinase PLK1 (Homo sapiens, UniProt P53350); assay: Inhibition of PLK1 in human HeLa cells lysate at 50 uM pre incubated for 15 mins followed by ATP acyl phosphate probe addition and measured after 10 mins by LC-MS/MS analysis relative to control; type: subcellular; details: time 25.0 min
Serine/threonine-protein kinase PLK1, sequence (P53350 whole entry, canonical isoform): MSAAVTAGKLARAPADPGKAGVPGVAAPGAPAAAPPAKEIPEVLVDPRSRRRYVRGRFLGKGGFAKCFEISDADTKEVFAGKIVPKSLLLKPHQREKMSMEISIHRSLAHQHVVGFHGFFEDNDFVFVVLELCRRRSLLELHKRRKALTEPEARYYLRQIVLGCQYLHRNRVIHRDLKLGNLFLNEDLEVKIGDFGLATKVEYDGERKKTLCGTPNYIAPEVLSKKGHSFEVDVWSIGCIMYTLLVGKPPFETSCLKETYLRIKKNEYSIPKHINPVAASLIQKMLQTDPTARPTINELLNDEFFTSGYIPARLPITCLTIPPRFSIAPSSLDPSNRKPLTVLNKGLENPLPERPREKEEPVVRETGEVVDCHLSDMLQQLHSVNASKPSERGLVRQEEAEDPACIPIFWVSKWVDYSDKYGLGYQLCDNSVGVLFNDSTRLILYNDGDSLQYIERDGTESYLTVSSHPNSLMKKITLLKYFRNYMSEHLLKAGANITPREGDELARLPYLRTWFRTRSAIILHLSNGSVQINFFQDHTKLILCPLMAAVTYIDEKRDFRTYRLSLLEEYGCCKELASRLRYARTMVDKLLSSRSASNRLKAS

[8] = molecular target: T2, Phosphorylase b kinase gamma catalytic chain, liver/testis isoform (Homo sapiens) (UniProt P15735); assay: Inhibition of PHKg2 in human HeLa cells lysate at 10 uM pre incubated for 15 mins followed by ATP acyl phosphate probe addition and measured after 10 mins by LC-MS/MS analysis relative to control; type: subcellular; details: time 25.0 min
T2 sequence (whole entry): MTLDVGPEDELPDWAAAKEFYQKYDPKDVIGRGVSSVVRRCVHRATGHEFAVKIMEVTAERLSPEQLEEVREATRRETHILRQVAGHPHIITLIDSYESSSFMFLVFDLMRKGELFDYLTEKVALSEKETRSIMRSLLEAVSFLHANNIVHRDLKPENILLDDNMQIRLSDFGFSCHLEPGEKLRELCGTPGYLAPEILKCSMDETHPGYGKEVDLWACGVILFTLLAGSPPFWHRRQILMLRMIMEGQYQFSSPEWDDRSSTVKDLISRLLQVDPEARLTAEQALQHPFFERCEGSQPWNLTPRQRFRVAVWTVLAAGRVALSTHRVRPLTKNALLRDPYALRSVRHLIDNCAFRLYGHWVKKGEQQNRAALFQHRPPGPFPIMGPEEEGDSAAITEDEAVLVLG

[9] = molecular target: T3, Serine/threonine-protein kinase Chk1 (Homo sapiens) (UniProt O14757); assay: Inhibition of CHK1 in human HeLa cells lysate at 10 uM pre incubated for 15 mins followed by ATP acyl phosphate probe addition and measured after 10 mins by LC-MS/MS analysis relative to control; type: subcellular; details: time 25.0 min
T3 sequence (whole entry): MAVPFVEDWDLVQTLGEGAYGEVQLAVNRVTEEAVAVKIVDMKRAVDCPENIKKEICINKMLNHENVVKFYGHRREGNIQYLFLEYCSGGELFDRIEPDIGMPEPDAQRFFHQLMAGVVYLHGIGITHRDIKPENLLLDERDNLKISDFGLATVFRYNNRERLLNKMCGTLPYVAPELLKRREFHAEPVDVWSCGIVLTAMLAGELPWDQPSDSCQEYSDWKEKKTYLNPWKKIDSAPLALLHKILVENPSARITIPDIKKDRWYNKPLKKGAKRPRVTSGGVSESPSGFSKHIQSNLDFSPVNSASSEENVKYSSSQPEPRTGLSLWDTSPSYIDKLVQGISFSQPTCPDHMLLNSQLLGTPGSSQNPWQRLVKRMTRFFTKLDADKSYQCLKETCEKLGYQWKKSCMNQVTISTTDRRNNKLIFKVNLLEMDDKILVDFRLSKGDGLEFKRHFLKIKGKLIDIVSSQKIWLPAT

[10] = molecular target: T4, Dual specificity mitogen-activated protein kinase kinase 4 (Homo sapiens) (UniProt P45985); assay: Inhibition of MAP2K4 in human HeLa cells lysate at 2 uM pre incubated for 15 mins followed by ATP acyl phosphate probe addition and measured after 10 mins by LC-MS/MS analysis relative to control; type: subcellular; details: time 25.0 min
T4 sequence (whole entry): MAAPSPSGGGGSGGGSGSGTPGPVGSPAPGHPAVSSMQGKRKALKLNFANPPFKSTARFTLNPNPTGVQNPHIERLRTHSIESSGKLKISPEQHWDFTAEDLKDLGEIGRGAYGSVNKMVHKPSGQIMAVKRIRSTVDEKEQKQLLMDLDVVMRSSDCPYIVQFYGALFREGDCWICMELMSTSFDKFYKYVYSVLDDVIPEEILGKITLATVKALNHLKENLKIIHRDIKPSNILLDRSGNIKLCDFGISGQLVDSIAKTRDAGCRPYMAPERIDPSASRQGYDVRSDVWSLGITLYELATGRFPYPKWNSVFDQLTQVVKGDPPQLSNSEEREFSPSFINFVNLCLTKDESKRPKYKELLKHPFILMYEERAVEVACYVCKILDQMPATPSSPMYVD

Mitogen-activated protein kinase kinase kinase 4, sequence (Q9Y6R4 whole entry): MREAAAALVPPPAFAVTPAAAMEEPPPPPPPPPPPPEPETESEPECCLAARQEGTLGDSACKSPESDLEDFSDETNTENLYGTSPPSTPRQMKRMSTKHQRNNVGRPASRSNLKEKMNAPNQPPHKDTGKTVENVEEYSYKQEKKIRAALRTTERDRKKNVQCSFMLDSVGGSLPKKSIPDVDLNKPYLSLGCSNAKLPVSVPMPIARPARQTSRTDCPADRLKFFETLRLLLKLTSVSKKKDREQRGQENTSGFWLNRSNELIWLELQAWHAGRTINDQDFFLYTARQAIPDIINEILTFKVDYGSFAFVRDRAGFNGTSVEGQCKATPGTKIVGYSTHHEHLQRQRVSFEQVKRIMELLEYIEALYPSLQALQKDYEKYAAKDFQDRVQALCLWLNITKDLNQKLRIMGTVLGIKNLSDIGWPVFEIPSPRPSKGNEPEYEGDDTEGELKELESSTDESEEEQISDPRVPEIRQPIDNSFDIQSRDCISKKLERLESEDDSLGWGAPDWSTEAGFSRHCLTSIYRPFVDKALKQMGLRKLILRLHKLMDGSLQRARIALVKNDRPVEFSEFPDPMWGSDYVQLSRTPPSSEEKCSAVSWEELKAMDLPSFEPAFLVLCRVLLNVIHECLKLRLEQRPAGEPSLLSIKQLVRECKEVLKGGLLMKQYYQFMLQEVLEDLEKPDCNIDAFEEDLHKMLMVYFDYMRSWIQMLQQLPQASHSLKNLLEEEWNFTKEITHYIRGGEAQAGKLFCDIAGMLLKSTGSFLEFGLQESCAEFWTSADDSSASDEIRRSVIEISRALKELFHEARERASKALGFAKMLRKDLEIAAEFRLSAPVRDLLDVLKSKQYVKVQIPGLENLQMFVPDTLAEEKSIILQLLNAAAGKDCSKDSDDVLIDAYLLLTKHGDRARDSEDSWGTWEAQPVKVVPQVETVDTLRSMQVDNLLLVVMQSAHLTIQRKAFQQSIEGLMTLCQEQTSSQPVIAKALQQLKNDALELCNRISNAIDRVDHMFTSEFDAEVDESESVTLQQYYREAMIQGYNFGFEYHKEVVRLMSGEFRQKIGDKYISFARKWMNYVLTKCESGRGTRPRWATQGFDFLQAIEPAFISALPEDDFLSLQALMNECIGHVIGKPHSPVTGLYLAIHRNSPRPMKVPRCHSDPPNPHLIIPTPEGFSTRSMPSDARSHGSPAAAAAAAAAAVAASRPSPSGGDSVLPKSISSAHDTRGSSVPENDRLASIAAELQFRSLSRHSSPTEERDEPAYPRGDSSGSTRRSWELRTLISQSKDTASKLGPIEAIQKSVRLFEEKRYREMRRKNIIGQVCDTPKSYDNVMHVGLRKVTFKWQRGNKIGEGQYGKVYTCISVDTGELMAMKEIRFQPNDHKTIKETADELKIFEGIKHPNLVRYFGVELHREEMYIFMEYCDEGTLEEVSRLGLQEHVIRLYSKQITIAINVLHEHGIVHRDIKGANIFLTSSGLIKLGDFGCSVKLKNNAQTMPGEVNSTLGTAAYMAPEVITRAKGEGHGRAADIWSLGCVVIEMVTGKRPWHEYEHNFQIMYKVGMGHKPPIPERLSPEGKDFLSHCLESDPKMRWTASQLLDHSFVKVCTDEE

SMILES: CCOc1cc(N2CCC(O)CC2)ccc1Nc1ncc2c(n1)N(C)c1ccccc1C(=O)N2C
- IC50 [1]: > 50 µM
- IC50 [2]: > 50 µM
- Activity [3]: 15%
- IC50 [4]: > 50 µM
- IC50 [5]: > 50 µM
- inhibition [6]: 17%
- inhibition [7]: -6.5%
- inhibition [8]: -4.9%
- inhibition [9]: -9.9%
- inhibition [10]: 4.8%
